Source: ChEMBL document CHEMBL1833955, “Optimization of (arylpiperazinylbutyl)oxindoles exhibiting selective 5-HT₇ receptor antagonist activity” (J Med Chem, 2011)

Legend:
[1] = target: 5-hydroxytryptamine receptor 7 (Homo sapiens, UniProt P34969); test: Displacement of [3H]CT from human 5-HT7 receptor expressed in CHO cells by scintillation spectrometry; format: cell-based
Method in brief: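 Cloned human 5-HT7 receptor from CHO cells, run under the supplier's recommended conditions with [3H]CT. Nonspecific binding with 25 μM clozapine. Ended by GF/C filtration, then scintillation counting. Ki taken from two nine-concentration displacement curves run in triplicate, single-site fit.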

[2] = target: T1, 5-hydroxytryptamine receptor 1A (Rattus norvegicus, UniProt P19327); test: Displacement of [3H]8-OH-DPAT from 5-HT1A receptor in rat frontal cortex membrane after 45 mins by scintillation counting; format: cell membranes
T1 sequence (P19327 whole entry): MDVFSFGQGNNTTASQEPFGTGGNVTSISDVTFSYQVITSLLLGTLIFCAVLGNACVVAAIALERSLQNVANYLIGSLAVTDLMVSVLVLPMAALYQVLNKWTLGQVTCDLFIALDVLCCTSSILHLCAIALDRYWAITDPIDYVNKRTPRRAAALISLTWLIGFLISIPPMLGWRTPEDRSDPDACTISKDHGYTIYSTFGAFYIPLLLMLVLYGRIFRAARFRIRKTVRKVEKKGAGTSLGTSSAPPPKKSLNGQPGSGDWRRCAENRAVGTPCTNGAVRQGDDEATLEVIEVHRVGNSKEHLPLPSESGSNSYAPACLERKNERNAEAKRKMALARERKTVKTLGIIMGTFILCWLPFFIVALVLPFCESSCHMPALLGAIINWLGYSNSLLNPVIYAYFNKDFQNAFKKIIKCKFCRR
Method in brief: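 Membranes from adult rat frontal cortex, prepared in 50 mM Tris-HCl pH 7.7 with washes and a 37 °C preincubation. Incubation buffer: 6.66 mM CaCl2, 16.66 μM pargyline, 0.166% ascorbic acid. Ligand 1.5 nM [3H]8-OH-DPAT; 10 μM 5-HT defines nonspecific binding. 45 min at 25 °C, GF/B filtration, scintillation counting. Triplicates; Ki from two nine-point curves, single-site fit.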

[3] = target: T2, Adrenergic receptor alpha-1 (Rattus norvegicus, UniProt P15823+P23944+P43140); test: Displacement of [3H]prazosin from alpha1-adrenergic receptor in rat frontal cortex membrane after 45 mins by scintillation spectrometry; format: cell membranes
T2 sequence (P15823 whole entry): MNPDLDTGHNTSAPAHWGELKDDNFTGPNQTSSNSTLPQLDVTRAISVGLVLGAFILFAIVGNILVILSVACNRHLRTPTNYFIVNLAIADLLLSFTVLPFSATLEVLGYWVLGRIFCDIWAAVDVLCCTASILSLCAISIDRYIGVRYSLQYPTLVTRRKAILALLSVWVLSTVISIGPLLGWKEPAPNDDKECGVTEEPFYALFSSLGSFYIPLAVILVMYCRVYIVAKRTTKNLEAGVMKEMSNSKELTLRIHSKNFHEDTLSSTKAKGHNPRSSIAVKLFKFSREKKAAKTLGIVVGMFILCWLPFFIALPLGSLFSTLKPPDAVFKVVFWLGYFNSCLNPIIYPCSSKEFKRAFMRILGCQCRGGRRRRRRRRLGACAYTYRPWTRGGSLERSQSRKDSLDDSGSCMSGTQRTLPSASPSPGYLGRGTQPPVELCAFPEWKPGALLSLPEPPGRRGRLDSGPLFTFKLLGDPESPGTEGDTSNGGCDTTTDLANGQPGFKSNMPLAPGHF
T2 sequence (P23944 whole entry): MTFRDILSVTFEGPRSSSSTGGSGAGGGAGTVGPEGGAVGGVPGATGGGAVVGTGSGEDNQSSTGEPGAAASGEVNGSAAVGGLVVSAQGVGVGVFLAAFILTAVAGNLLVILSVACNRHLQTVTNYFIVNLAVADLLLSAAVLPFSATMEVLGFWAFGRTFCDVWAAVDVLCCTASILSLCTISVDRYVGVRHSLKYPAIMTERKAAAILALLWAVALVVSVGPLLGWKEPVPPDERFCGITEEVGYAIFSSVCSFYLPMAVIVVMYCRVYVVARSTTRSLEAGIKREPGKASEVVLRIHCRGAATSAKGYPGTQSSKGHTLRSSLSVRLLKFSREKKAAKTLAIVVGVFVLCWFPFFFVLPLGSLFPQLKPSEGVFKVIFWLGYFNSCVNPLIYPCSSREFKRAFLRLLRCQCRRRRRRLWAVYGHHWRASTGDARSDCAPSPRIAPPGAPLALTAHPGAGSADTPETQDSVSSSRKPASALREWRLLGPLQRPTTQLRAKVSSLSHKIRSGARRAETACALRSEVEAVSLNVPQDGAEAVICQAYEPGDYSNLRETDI
T2 sequence (P43140 whole entry): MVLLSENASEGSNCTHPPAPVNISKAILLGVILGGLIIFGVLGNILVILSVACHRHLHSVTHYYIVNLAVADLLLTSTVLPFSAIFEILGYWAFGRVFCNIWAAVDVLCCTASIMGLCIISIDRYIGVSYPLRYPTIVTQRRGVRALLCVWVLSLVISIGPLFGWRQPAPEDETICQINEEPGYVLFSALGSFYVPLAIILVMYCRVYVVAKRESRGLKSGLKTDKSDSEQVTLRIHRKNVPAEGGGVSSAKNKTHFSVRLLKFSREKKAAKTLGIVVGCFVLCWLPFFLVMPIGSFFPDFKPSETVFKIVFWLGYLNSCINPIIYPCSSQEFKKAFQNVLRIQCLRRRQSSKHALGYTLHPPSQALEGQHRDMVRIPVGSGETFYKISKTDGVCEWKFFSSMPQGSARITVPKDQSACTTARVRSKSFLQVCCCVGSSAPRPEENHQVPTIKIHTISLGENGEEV
Method in brief: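 Rat frontal cortex tissue frozen on dry ice, homogenised in 50 mM Tris-HCl pH 7.7 and washed by centrifugation. [3H]prazosin at 0.6 nM; 10 μM prazosin defines nonspecific binding. 45 min at 25 °C, GF/B filtration, scintillation counting. Triplicates; Ki from two nine-concentration curves fitted to a single-site model.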

[4] = Metabolic stability in rat liver microsomes after 60 mins by HPLC-MS/MS analysis; format: ADME, Microsome; conditions: read-out: Stability
Method in brief: (§1)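 Test compound at 100 nM final incubated with rat or human liver microsomes (0.33 mg/mL) at 37 °C for 0, 5, 15, 30 and 60 min. Buffer Tris-HCl pH 7.4 with Mg2+ and BSA. Reaction started with NADPH and stopped with ice-cold MeOH. Parent compound measured by HPLC-MS/MS, positive-ion MRM.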

[5] = target: T3, 5-hydroxytryptamine receptor 1A (Rattus norvegicus) (UniProt P19327); test: Displacement of [3H]8-OH-DPAT from 5-HT1A receptor in rat frontal cortex membrane at 10^-7 M after 45 mins by scintillation counting; format: cell membranes
T3 sequence (whole entry): T1 sequence (P19327 whole entry)

[6] = Metabolic stability in human liver microsomes after 60 mins by HPLC-MS/MS analysis; format: ADME, Microsome; conditions: read-out: Stability; method in brief: as §1
[7] = Selectivity ratio of Ki for alpha1-adrenergic receptor in rat frontal cortex membrane to Ki for human 5-HT7 receptor; format: cell membranes
[8] = Selectivity ratio of Ki for 5-HT1A receptor in rat frontal cortex membrane to Ki for human 5-HT7 receptor; format: cell membranes

Sequence of 5-hydroxytryptamine receptor 7 (P34969 whole entry): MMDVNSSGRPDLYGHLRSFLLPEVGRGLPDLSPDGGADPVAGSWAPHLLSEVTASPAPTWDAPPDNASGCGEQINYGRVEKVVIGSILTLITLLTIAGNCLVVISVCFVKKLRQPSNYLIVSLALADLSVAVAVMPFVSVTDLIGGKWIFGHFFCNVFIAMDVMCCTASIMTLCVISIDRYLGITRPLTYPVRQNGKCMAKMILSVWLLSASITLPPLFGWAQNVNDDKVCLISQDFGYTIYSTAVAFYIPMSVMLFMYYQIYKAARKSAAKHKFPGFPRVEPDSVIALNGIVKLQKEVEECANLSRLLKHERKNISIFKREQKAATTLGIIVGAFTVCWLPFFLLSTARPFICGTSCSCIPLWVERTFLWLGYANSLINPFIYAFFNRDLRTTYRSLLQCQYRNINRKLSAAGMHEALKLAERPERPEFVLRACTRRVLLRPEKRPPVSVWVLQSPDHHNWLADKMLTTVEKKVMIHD

SMILES	Ki [1] [µM]	Ki [2] [µM]	Ki [3] [µM]	remaining at 1 h [4] [%]	inhibition [5] [%]	remaining at 1 h [6] [%]	Ratio Ki [7]	Ratio Ki [8]
O=C1Nc2cc(F)ccc2C1CCCCN1CCN(c2cccc(Cl)c2)CC1 (centres undefined)	0.0067	0.118	0.0125	–	–	–	–	–
O=C1Nc2c(Cl)cc(Cl)cc2C1CCCCN1CCN(c2ccc(Cl)cc2)CC1 (centres undefined)	0.107	–	0.757	–	–	–	–	–
O=C1Nc2ccc(F)cc2C1CCCCN1CCN(c2ccccc2)CC1 (centres undefined)	0.047	–	0.02	–	–	–	–	–
CCC1(CCCCN2CCN(c3ccc(Cl)cc3)CC2)C(=O)Nc2cc(F)c(Cl)cc21 (centres undefined)	0.01	–	0.191	18	0	10	19	> 100
O=C1Nc2ccccc2C1CCCCN1CCN(c2ccc(Cl)cc2)CC1 (centres undefined)	0.007	–	0.042	10	–	52	6	257
CCC1(CCCCN2CCN(c3ccccn3)CC2)C(=O)Nc2ccccc21 (centres undefined)	0.004	0.055	0.15	–	–	–	–	–
O=C1Nc2ccccc2C1CCCCN1CCN(c2ccc(F)cc2)CC1 (centres undefined)	0.005	–	0.014	–	10	–	–	–
CCC1(CCCCN2CC=C(c3ccc(F)cc3)CC2)C(=O)Nc2ccccc21 (centres undefined)	–	–	0.046	–	62	–	–	–
CCC1(CCCCN2CCN(c3ccccc3OC)CC2)C(=O)Nc2ccccc21 (centres undefined)	–	0.0098	0.027	–	–	–	–	–
O=C1Nc2ccccc2C1CCCCN1CCN(c2ccccn2)CC1 (centres undefined)	0.0109	0.056	0.13	–	–	–	–	–
CCC1(CCCCN2CCN(c3cccc(C(F)(F)F)c3)CC2)C(=O)Nc2ccccc21 (centres undefined)	0.0051	0.036	–	–	–	–	–	–
CCC1(CCCCN2CCN(c3cccc(Cl)c3)CC2)C(=O)Nc2cc(F)c(Cl)cc21 (centres undefined)	–	–	0.117	16	16	46	13	> 100
CCC1(CCCCN2CCC(c3ccc(F)cc3)CC2)C(=O)Nc2ccccc21 (centres undefined)	0.0069	–	0.029	–	11	–	–	–
O=C1Nc2ccccc2C1CCCCN1CCN(c2ccccc2)CC1 (centres undefined)	0.016	0.243	0.022	–	–	–	–	–
O=C1Nc2ccccc2C1CCCCN1CC=C(c2cccc(C(F)(F)F)c2)CC1 (centres undefined)	0.0111	0.019	0.31	–	–	–	–	–
O=C1Nc2cc(F)ccc2C1CCCCN1CC=C(c2cccc(Cl)c2)CC1 (centres undefined)	0.013	–	–	–	72	–	–	–
CCC1(CCCCN2CCN(c3cccc(Cl)c3)CC2)C(=O)Nc2ccc(F)cc21 (centres undefined)	–	0.111	0.046	–	–	–	–	–
O=C1Nc2cc(F)ccc2C1CCCCN1CCN(c2ccc(Cl)cc2)CC1 (centres undefined)	0.025	–	0.055	–	6	–	–	–
CCC1(CCCCN2CCN(c3ccc(Cl)cc3Cl)CC2)C(=O)Nc2ccccc21 (centres undefined)	0.139	–	0.38	17	11	28	3	–
CCC1(CCCCN2CC=C(c3cccc(Cl)c3)CC2)C(=O)Nc2ccc(F)cc21 (centres undefined)	0.052	0.123	0.14	–	–	–	–	–
CCC1(CCCCN2CCN(c3ccccc3Cl)CC2)C(=O)Nc2ccccc21 (centres undefined)	0.053	0.03	0.064	–	–	–	–	–
CCC1(CCCCN2CCN(c3cccc(Cl)c3)CC2)C(=O)Nc2c1cc(Cl)c(F)c2Cl (centres undefined)	0.072	0.68	0.097	–	–	–	–	–
CCC1(CCCCN2CCN(c3cccc(F)c3)CC2)C(=O)Nc2ccccc21 (centres undefined)	0.011	0.073	–	–	–	–	–	–
O=C1Nc2ccc(F)cc2C1CCCCN1CCN(c2ccc(Cl)cc2)CC1 (centres undefined)	0.04	–	0.116	28	0	44	3	> 100
O=C1Nc2cc(F)ccc2C1CCCCN1CCN(c2ccccn2)CC1 (centres undefined)	0.0168	0.099	0.033	–	–	–	–	–
